Test results reported in ChEMBL document CHEMBL3877264, “Quinolidene-rhodanine conjugates: Facile synthesis and biological evaluation” (Eur J Med Chem, 2017).
In brackets after ≈: the same amount, converted by molar mass.

Experiments:
[1] = Cytotoxicity against […]-differentiated human THP1 cells assessed as growth inhibition at 100 ug/ml measured after 48 hrs by MTT assay relative to control; assay type: toxicity, cell-based, THP-1; conditions: read-out: GI
How it was run: (§1)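 MTT assay with 48 h compound exposure. THP-1 macrophages made by 24 h PMA treatment. Each concentration tested in triplicate in one experiment. % cytotoxicity = (control−test)/(control−blank)×100, with control = cells + DMSO and blank = medium without cells. IC50 from % survival versus concentration plots.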

[2] = tested on: Mycobacterium tuberculosis; assay: Growth inhibition of Mycobacterium tuberculosis H37Ra ATCC 25177 at dormant stage measured after 12 days by XTT dye based two fold dilution method; assay type: functional; conditions: H37Ra ATCC 25177, 288 h
How it was run: (§2)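 MTB H37Ra was grown in Dubos medium, then exposed in Mycobacterium pheli minimal medium (pH 6.6) to compounds dissolved in DMSO. The assay ended on day 8 (active) or day 12 (dormant). Viable cells were measured by XTT reduction menadione assay at 470 nm, blank-corrected, relative to vehicle control. Triplicates were expressed as mean ± SD. MIC came from dose-response curves.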

Bacillus subtilis [3] = assay: Growth inhibition of Bacillus subtilis NCIM 2079 at 3 ug/ml measured after 12 hrs relative to control; assay type: functional; conditions: NCIM 2079, 12 h, read-out: GI
How it was run: (§3)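 Bacteria grown in LB at 37 °C and 180 rpm to OD 1. Compounds added to wells, then 0.1% inoculum of 1 OD culture (620 nm). Growth read as OD at 620 nm after 8 h for gram-negative and after 12 h for gram-positive strains.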

Staphylococcus aureus [4] = assay: Growth inhibition of Staphylococcus aureus NCIM 2010 at 10 ug/ml measured after 12 hrs relative to control; assay type: functional; conditions: NCIM 2010, 12 h, read-out: GI; how it was run: as §3
Candida albicans = assay: Antifungal activity against Candida albicans NCIM 3471 by standard agar method; assay type: functional
How it was run: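 MICs determined by standard agar method; DMSO as solvent control.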

[5] = tested on: Mycobacterium tuberculosis; assay: Growth inhibition of Mycobacterium bovis BCG ATCC 35743 at dormant stage at 1.56 ug/ml measured after 12 days by nitrate reductase dye based two fold dilution method relative to control; assay type: functional; conditions: BCG str. ATCC 35743, 288 h, read-out: GI
How it was run: (§4)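 M. bovis BCG was grown in Dubos medium and assayed in Mycobacterium pheli minimal medium (pH 6.6), with compounds from DMSO stocks. Incubation lasted 8 days for active and 12 days for dormant cultures. Viability was read by nitrate reductase at 540 nm against cell-free blanks, with vehicle set as 100% growth. Primary screen was at 30, 10 and 3 µg/ml, in triplicate, mean ± SD. MIC was taken from dose-response curves.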

[6] = tested on: Mycobacterium tuberculosis; assay: Growth inhibition of Mycobacterium tuberculosis H37Ra ATCC 25177 at active stage at 0.78 ug/ml measured after 8 days by XTT dye based two fold dilution method relative to control; assay type: functional; conditions: H37Ra ATCC 25177, 192 h, read-out: GI; how it was run: as §2
Escherichia coli = assay: Growth inhibition of Escherichia coli NCIM 2688 at 10 ug/ml measured after 8 hrs relative to control; assay type: functional; conditions: NCIM 2688, 8 h, read-out: GI; how it was run: as §3
[7] = Selectivity index, ratio of GI50 for human THP1 cells to MIC for Mycobacterium tuberculosis H37Ra ATCC 25177 at dormant stage; assay type: toxicity, cell-based, THP-1; conditions: read-out: Selectivity Index
How it was run: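 SI is the cell-line GI50 divided by the dormant-stage mycobacterial MIC. […] THP-1 macrophages were PMA-differentiated for 24 h.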

[8] = tested on: Mycobacterium tuberculosis; assay: Growth inhibition of Mycobacterium tuberculosis H37Ra ATCC 25177 at active stage measured after 8 days by XTT dye based two fold dilution method; assay type: functional; conditions: H37Ra ATCC 25177, 192 h; how it was run: as §2
[9] = Cytotoxicity against primary HUVEC assessed as growth inhibition at 100 ug/ml measured after 48 hrs by MTT assay relative to control; assay type: toxicity, cell-based; conditions: human, read-out: GI
[10] = tested on: Mycobacterium tuberculosis; assay: Growth inhibition of Mycobacterium tuberculosis H37Ra ATCC 25177 at dormant stage at 6.25 ug/ml measured after 12 days by XTT dye based two fold dilution method relative to control; assay type: functional; conditions: H37Ra ATCC 25177, 288 h, read-out: GI; how it was run: as §2
Bacillus subtilis [11] = assay: Growth inhibition of Bacillus subtilis NCIM 2079 at 30 ug/ml measured after 12 hrs relative to control; assay type: functional; conditions: NCIM 2079, 12 h, read-out: GI; how it was run: as §3
[12] = tested on: Mycobacterium tuberculosis; assay: Growth inhibition of Mycobacterium bovis BCG ATCC 35743 at active stage at 6.25 ug/ml measured after 8 days by nitrate reductase dye based two fold dilution method relative to control; assay type: functional; conditions: BCG str. ATCC 35743, 192 h, read-out: GI; how it was run: as §4
Staphylococcus aureus [13] = assay: Growth inhibition of Staphylococcus aureus NCIM 2010 at 3 ug/ml measured after 12 hrs relative to control; assay type: functional; conditions: NCIM 2010, 12 h, read-out: GI; how it was run: as §3
[14] = tested on: Mycobacterium tuberculosis; assay: Growth inhibition of Mycobacterium tuberculosis H37Ra ATCC 25177 at active stage at 50 ug/ml measured after 8 days by XTT dye based two fold dilution method relative to control; assay type: functional; conditions: H37Ra ATCC 25177, 192 h, read-out: GI; how it was run: as §2
[15] = Cytotoxicity against primary HUVEC measured after 48 hrs by MTT assay; assay type: toxicity, cell-based; conditions: human
Pseudomonas fluorescens [16] = assay: Growth inhibition of Pseudomonas fluorescens NCIM 2036 at 3 ug/ml measured after 8 hrs relative to control; assay type: functional; conditions: NCIM 2036, 8 h, read-out: GI; how it was run: as §3
Bacillus subtilis [17] = assay: Growth inhibition of Bacillus subtilis NCIM 2079 at 10 ug/ml measured after 12 hrs relative to control; assay type: functional; conditions: NCIM 2079, 12 h, read-out: GI; how it was run: as §3
[18] = Cytotoxicity against human PANC1 cells measured after 48 hrs by MTT assay; assay type: toxicity, cell-based, PANC-1
Pseudomonas fluorescens [19] = assay: Growth inhibition of Pseudomonas fluorescens NCIM 2036 at 30 ug/ml measured after 8 hrs relative to control; assay type: functional; conditions: NCIM 2036, 8 h, read-out: GI; how it was run: as §3
[20] = tested on: Mycobacterium tuberculosis; assay: Growth inhibition of Mycobacterium bovis BCG ATCC 35743 at dormant stage at 3.13 ug/ml measured after 12 days by nitrate reductase dye based two fold dilution method relative to control; assay type: functional; conditions: BCG str. ATCC 35743, 288 h, read-out: GI; how it was run: as §4
[21] = tested on: Mycobacterium tuberculosis; assay: Growth inhibition of Mycobacterium bovis BCG ATCC 35743 at dormant stage at 12.5 ug/ml measured after 12 days by nitrate reductase dye based two fold dilution method relative to control; assay type: functional; conditions: BCG str. ATCC 35743, 288 h, read-out: GI
Staphylococcus aureus [22] = assay: Growth inhibition of Staphylococcus aureus NCIM 2010 at 30 ug/ml measured after 12 hrs relative to control; assay type: functional; conditions: NCIM 2010, 12 h, read-out: GI; how it was run: as §3
[23] = tested on: Mycobacterium tuberculosis; assay: Growth inhibition of Mycobacterium tuberculosis H37Ra ATCC 25177 at active stage at 3.13 ug/ml measured after 8 days by XTT dye based two fold dilution method relative to control; assay type: functional; conditions: H37Ra ATCC 25177, 192 h, read-out: GI; how it was run: as §2
[24] = Cytotoxicity against […]-differentiated human THP1 cells measured after 48 hrs by MTT assay; assay type: toxicity, cell-based, THP-1; how it was run: as §1
[25] = tested on: Mycobacterium tuberculosis; assay: Growth inhibition of Mycobacterium tuberculosis H37Ra ATCC 25177 at dormant stage at 12.5 ug/ml measured after 12 days by XTT dye based two fold dilution method relative to control; assay type: functional; conditions: H37Ra ATCC 25177, 288 h, read-out: GI
Pseudomonas fluorescens [26] = assay: Antibacterial activity against Pseudomonas fluorescens NCIM 2036 measured after 8 hrs; assay type: functional; conditions: NCIM 2036, 8 h; how it was run: as §3
[27] = tested on: Mycobacterium tuberculosis; assay: Growth inhibition of Mycobacterium bovis BCG ATCC 35743 at dormant stage at 0.78 ug/ml measured after 12 days by nitrate reductase dye based two fold dilution method relative to control; assay type: functional; conditions: BCG str. ATCC 35743, 288 h, read-out: GI; how it was run: as §4

| Structure (SMILES) | inhibition at 48 h, 100 ug/ml [1] [%] | IC50 [2] [µg/mL] | IC90 [2] [µg/mL] | inhibition of growth at 3 µg/mL (Bacillus subtilis [3]) [%] | inhibition of growth at 10 µg/mL (Staphylococcus aureus [4]) [%] | MIC (Candida albicans) [µg/mL] | inhibition of growth at 1.56 µg/mL [5] [%] | inhibition of growth at 0.78 µg/mL [6] [%] | inhibition of growth at 10 µg/mL (Escherichia coli) [%] | IC50 [8] [µg/mL] | IC90 [8] [µg/mL] | inhibition at 48 h, 100 ug/ml [9] [%] | inhibition of growth at 6.25 µg/mL [10] [%] | inhibition of growth at 30 µg/mL (Bacillus subtilis [11]) [%] | inhibition of growth at 3 µg/mL (Staphylococcus aureus [13]) [%] | inhibition of growth at 50 µg/mL [14] [%] | GI50 at 48 h [15] [µg/mL] | inhibition of growth at 3 µg/mL (Pseudomonas fluorescens [16]) [%] | inhibition of growth at 10 µg/mL (Bacillus subtilis [17]) [%] | GI50 at 48 h [18] [µg/mL] | other results |
| --- | --- | --- | --- | --- | --- | --- | --- | --- | --- | --- | --- | --- | --- | --- | --- | --- | --- | --- | --- | --- | --- |
| COc1ccc2nc(Cl)c(/C=C3\SC(=S)NC3=O)cc2c1 | 30.2 | 3.3 (≈ 9.8 µM) | 4.7 (≈ 14 µM) | 1.79 | 99.8 | 150 (≈ 445 µM) | -28.8 | -20.6 | -36.1 | 6.9 (≈ 20.5 µM) | 14.3 (≈ 42.5 µM) | 29.4 | 27.4 | 21.2 | 68.7 | 101 | > 100 | 76.2 | 22.7 | > 100 | selectivity ratio [7]: 20.8; inhibition of growth at 6.25 µg/mL [12]: 95.7%; inhibition of growth at 30 µg/mL (Pseudomonas fluorescens [19]): 70.9%; inhibition of growth at 3.13 µg/mL [20]: -4.93%; inhibition of growth at 12.5 µg/mL [21]: 93.8%; inhibition of growth at 30 µg/mL (Staphylococcus aureus [22]): 103%; inhibition of growth at 3.13 µg/mL [23]: 38.4%; GI50 at 48 h [24]: > 100 µg/mL; inhibition of growth at 12.5 µg/mL [25]: 72.7%; MIC (Pseudomonas fluorescens [26]): > 30 µg/mL; inhibition of growth at 0.78 µg/mL [27]: -31.1% |
| COc1ccc2cc(/C=C3\SC(=S)NC3=O)c(Cl)nc2c1 | 31.3 | 10 (≈ 29.7 µM) | > 30 | -4.12 | 44 | 50 (≈ 148 µM) | -29.2 | 16.8 | 39.4 | 5.7 (≈ 16.9 µM) | 21.1 (≈ 62.6 µM) | 25.4 | 23.2 | 8.36 | 9.19 | 102 | > 100 | 0.629 | -8.32 | > 100 | inhibition of growth at 6.25 µg/mL [12]: 96.6%; inhibition of growth at 30 µg/mL (Pseudomonas fluorescens [19]): 46.2%; inhibition of growth at 3.13 µg/mL [20]: 81.6%; inhibition of growth at 12.5 µg/mL [21]: 98.8%; inhibition of growth at 30 µg/mL (Staphylococcus aureus [22]): -23.5%; inhibition of growth at 3.13 µg/mL [23]: 8.88%; GI50 at 48 h [24]: > 100 µg/mL; inhibition of growth at 12.5 µg/mL [25]: 69.5%; MIC (Pseudomonas fluorescens [26]): > 30 µg/mL; inhibition of growth at 0.78 µg/mL [27]: -50.5% |
| O=C(O)CN1C(=O)/C(=C/c2cc3cc(F)ccc3nc2Cl)SC1=S | 14.5 | > 30 | > 30 | -1.39 | -1.12 | 50 (≈ 131 µM) | 99.4 | -48.2 | -8.65 | > 30 | > 30 | 31.2 | 7.26 | -5.15 | -0.864 | 82.8 | > 100 | 6.76 | -2.7 | > 100 | inhibition of growth at 30 µg/mL (Pseudomonas fluorescens [19]): 2.4%; inhibition of growth at 3.13 µg/mL [20]: 99.5%; inhibition of growth at 12.5 µg/mL [21]: 99.8%; inhibition of growth at 30 µg/mL (Staphylococcus aureus [22]): -19%; inhibition of growth at 3.13 µg/mL [23]: -12.6%; GI50 at 48 h [24]: > 100 µg/mL; inhibition of growth at 12.5 µg/mL [25]: 1.72%; MIC (Pseudomonas fluorescens [26]): > 30 µg/mL; inhibition of growth at 0.78 µg/mL [27]: 98.5% |
